Published values pooled from the literature.
Compare with care: the assays were run in different laboratories.
Target: Homeodomain-interacting protein kinase 3 (HIPK3, Homo sapiens, UniProt Q9H422)

SMILES	assay	conditions	remaining binding
COc1ncc2cc3ccccc3nc2c1C#N	cell-free assay, competition with immobilised ligand	5 µM	100%
O=C(NCCCN1CCOCC1)c1ccc(Nc2nccc(-c3cc4ccccc4s3)n2)cc1	binding, competition with immobilised ligand	1 µM	39%
O=C(NCC1CCOCC1)c1n[nH]cc1NC(=O)c1c(F)cccc1F	binding, competition with immobilised ligand	1 µM	63%
CCS(=O)(=O)c1cc2cc(C[C@@](O)(CC(C)(C)c3ccc(F)cc3C(N)=O)C(F)(F)F)[nH]c2cn1	cell-free assay, competition with immobilised ligand	1 µM	65%
CN(C)c1nccc(-c2cnc3ncccn23)n1	binding	1 µM	46%
c1cncc(-c2cccc(Nc3nccc(NC4CCCCC4)n3)c2)c1	binding, competition with immobilised ligand	10 µM	57%
COc1cnc(Nc2cccc(S(N)(=O)=O)c2)nc1N1CCN(c2ccccc2)CC1	binding, competition with immobilised ligand	1 µM	100%
CCN1CCN(Cc2ccc(C(=O)Nc3ccc(C)c(Oc4ccc5c(c4)CC(=O)N5)c3)cc2C(F)(F)F)CC1	binding, competition with immobilised ligand	1 µM	100%
CN(C)C(=O)Cn1cc(-c2nc(C3(c4ccc(-c5cnc(N)nc5)cc4)CC3)no2)cn1	cell-free assay, competition with immobilised ligand	1 µM	71%
c1cnn2ncc(-c3ccnc(N4CCC45COC5)n3)c2c1	binding	1 µM	50%
CNC(=O)[C@@H]1CC[C@@H](n2c(-c3ccc4cnccc4c3)nc3ccc(C(=O)NCc4cccc(C(N)=O)c4)cc32)C1	binding, competition with immobilised ligand	1 µM	100%
O=C(c1ccc(Nc2ncc(Cl)c(-c3ccc(Cl)s3)n2)cc1)N1CCC(N2CCCC2)CC1	binding, competition with immobilised ligand	1 µM	3.5%
O=C1NC(c2ccccn2)Sc2ccccc21 (stereo not shown)	cell-free assay, competition with immobilised ligand	1 µM	86%
C[C@H]1CCN(c2nccc(-c3cnn4ncccc34)n2)C1	binding	1 µM	61%
Cc1cnc(Nc2ccc(C(=O)N3CCC(N4CCCC4)CC3)cc2)nc1-c1cc2ccccc2s1	binding, competition with immobilised ligand	1 µM	3.1%
CS(=O)(=O)c1cc(C2(NC(=O)c3cncc4c3cnn4-c3ccc(F)cc3)CC2)ccn1	cell-free assay, competition with immobilised ligand	1 µM	85%
COc1ccnn2ncc(-c3ccnc(N(C)C)n3)c12	binding	1 µM	80%
CCCCN(CCCC)C(=O)CN1C[C@@H](c2cc(OC)c3c(c2)OCO3)[C@H](C(=O)O)[C@H]1CC(C)(C)CCC	cell-free assay, competition with immobilised ligand	1 µM	100%
CN(C)c1ncc(F)c(-c2cnn3ncccc23)n1	binding	1 µM	65%
FC(F)(F)Oc1cccc(-c2cnc3ccc(-c4ccncc4)nn23)c1	cell-free assay, competition with immobilised ligand	5 µM	0.7%
N[C@@H]1CCN(c2nccc(-c3cnn4ncccc34)n2)C1	binding	1 µM	83%
Cn1nc(C(F)(F)F)cc1-c1cnc(N2CCc3cc(S(=O)(=O)Nc4c(F)cc(Cl)cc4F)cc(N4CCCC4=O)c32)nc1	cell-free assay, competition with immobilised ligand	1 µM	85%
